Measurements taken from ChEMBL document CHEMBL4364242, “Novel cationic bis(acylhydrazones) as modulators of Epstein-Barr virus immune evasion acting through disruption of interaction between nucleolin and G-quadruplexes of EBNA1 mRNA” (Eur J Med Chem, 2019).
Active and inactive are the calls of the source. The calls are words filed in the database; no cut-off is given here.

Experiments:
human gammaherpesvirus 4 [1] = assay: Binding affinity to EB virus F-g4-EBNA1 mRNA assessed as increase in melting temperature at 1 uM by fluorescence method
Homo sapiens = species on record: Homo sapiens; assay: Binding affinity to […] assessed as increase in melting temperature at 1 uM by fluorescence method
In short: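 F-25TAG-T telomeric DNA (5'-FAM/3'-TAMRA) melted with 1 μM ligand in K-100 buffer (10 mM LiAsO2Me2, 100 mM KCl, pH 7.3). Heating 25–95 °C at 0.5 °C/min. ΔTm derived from first-derivative Tm maxima relative to the no-ligand run.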

NCI-H1299 [2] = assay: Effect on OVA expression in human H1299 cells at 10 uM incubated for 40 hrs by western blot analysis; type: functional; design: unit not given here
In short: (§1)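 OVA or 235GAr-OVA constructs transiently transfected into H1299 cells, followed by 40 h exposure to 10 μM compound or DMSO. Whole-cell lysates immunoblotted with rabbit anti-OVA; signal normalized to GAPDH. Experiments repeated at least three times.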

NCI-H1299 [3] = assay: Effect on 235Gar-OVA expression in human H1299 cells at 10 uM incubated for 40 hrs by western blot analysis; type: functional; design: unit not given here; in short: as §1
[4] = Displacement of TO from EB virus g4-EBNA1 mRNA measured after 5 mins by FID assay; design: species or system human gammaherpesvirus 4
In short: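 g4-EBNA1 RNA annealed 95 °C 5 min in K100 buffer (10 mM KAsO2Me2, 100 mM KCl, 1 mM EDTA, 1% DMSO), then mixed with TO; final 0.25 μM RNA and 0.5 μM TO, ligand 0–2.5 μM. Fluorescence read after 5 min shaking (485/520 nm), in duplicate. Displacement = 100×(1−F/F0); DC50 interpolated from the curve.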

human gammaherpesvirus 4 [5] = assay: Binding affinity to EBNA1 G4-quadruplex in human H1299 cells assessed as EB virus EBNA1 deleted GAr expression at 10 uM incubated for 40 hrs by western blot analysis; type: cell-based
In short: (§2)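 H1299 cells in RPMI-1640 with 10% FBS at 37 °C, 5% CO2, transiently transfected with EBNA1 or EBNA1ΔGAr constructs, then treated with 10 μM compound (DMSO vehicle) for 40 h. Lysates taken 48 h post-transfection and western blotted with anti-EBNA1 (OT1X). Levels normalized to GAPDH; at least three repeats.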

[6] = Binding affinity to […] (unknown origin) assessed as increase in melting temperature at 1 uM by fluorescence method
In short: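 Labeled F-myc22-T DNA (5'-FAM/3'-TAMRA) melted with 1 μM ligand in K-1 buffer (10 mM LiAsO2Me2, 1 mM KCl, 99 mM LiCl, pH 7.3). Ramp 0.5 °C/min from 25 to 95 °C. Tm taken from first-derivative maxima and ΔTm calculated versus ligand-free control.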

human gammaherpesvirus 4 [7] = assay: Binding affinity to EBNA1 G4-quadruplex in human H1299 cells assessed as EB virus EBNA1 expression at 10 uM incubated for 40 hrs by western blot analysis; type: cell-based; in short: as §2
NCI-H1299 [8] = assay: Cytotoxicity against 235Gar-OVA-over expressing human H1299 cells at 10 uM incubated for 40 hrs; type: cell-based; conditions: nci-h1299, 40 h
NCI-H1299 [9] = assay: Cytotoxicity against OVA-over expressing human H1299 cells at 10 uM incubated for 40 hrs; type: cell-based; conditions: nci-h1299, 40 h
[10] = Inhibition of recombinant NCL (unknown origin)/EB virusG4-EBNA1 mRNA interaction at 10 uM by RNA pull-down assay
In short: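 Biotin-TEG RNA (g4-EBNA1 or non-G4 GM) folded in 10 mM Tris pH 7.5, 100 mM KCl, 0.1 mM EDTA (95 °C 5 min, cooled 2 °C/min), then bound to blocked streptavidin beads. 200 ng recombinant NCL added for 90 min at room temperature with 10 μM compound or DMSO. Beads washed up to 800 mM KCl; eluates western-blotted for NCL.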

Activity (human gammaherpesvirus 4 [1]) | ΔTm (Homo sapiens) | IC50 [4] | ΔTm [6] | ΔTm (human gammaherpesvirus 4 [1]) | fold change (FC) [10] | Compound | Activity (NCI-H1299 [2]) | Activity (NCI-H1299 [3]) | Activity (human gammaherpesvirus 4 [5]) | Activity (human gammaherpesvirus 4 [7]) | Activity (NCI-H1299 [8]) | Activity (NCI-H1299 [9])
Active | 15 to 30 °C | 800 nM | 15 to 30 °C | – | – | CC[n+]1cccc2cc(/C=N/NC(=O)c3ccc4ccc(C(=O)N/N=C/c5ccc6c(ccc[n+]6CC)c5)nc4n3)ccc21.[I-].[I-] | 111 | 82 | inactive | inactive | – | –
– | – | 740 nM | – | – | – | C[n+]1ccc(/C=N/NC(=O)c2cc(C(=O)N/N=C/c3cc[n+](C)c4ccccc34)ncn2)c2ccccc21.[I-].[I-] | 103 | 89 | inactive | inactive | – | –
– | – | > 2500 nM | – | – | – | CC[n+]1cccc2cc(/C=N/NC(=O)c3cc(C(=O)N/N=C/c4ccc5c(ccc[n+]5CC)c4)ncn3)ccc21.[I-].[I-] | 47 | 48 | Active | Active | Toxic | Toxic
– | > 35 °C | 310 nM | > 35 °C | 30 °C | 2 | C[n+]1cc(NC(=O)c2ccc3ccc4ccc(C(=O)Nc5cc6ccccc6[n+](C)c5)nc4c3n2)cc2ccccc21 | – | – | – | – | – | –
– | – | 930 nM | – | < 10 °C | – | C[n+]1ccc(/C=N/NC(=O)c2ccc3ccc(C(=O)N/N=C/c4cc[n+](C)cc4)nc3n2)cc1.[I-].[I-] | 99 | 112 | inactive | inactive | – | –
Active | 15 to 30 °C | 720 nM | 15 to 30 °C | – | – | O=C(N/N=C/c1ccc2c(ccc[n+]2Cc2ccccc2)c1)c1cccc(C(=O)N/N=C/c2ccc3c(ccc[n+]3Cc3ccccc3)c2)n1.[Br-].[Br-] | 70 | 58 | Active | Active | Toxic | Toxic
Active | 15 to 30 °C | 1090 nM | 15 to 30 °C | – | – | O=C(N/N=C/c1ccc2c(ccc[n+]2Cc2ccccc2)c1)c1ccc2ccc(C(=O)N/N=C/c3ccc4c(ccc[n+]4Cc4ccccc4)c3)nc2n1.[Br-].[Br-] | 108 | 104 | inactive | inactive | – | –
– | – | > 2500 nM | – | – | – | O=C(N/N=C/c1ccc2c(ccc[n+]2Cc2ccccc2)c1)c1cc(C(=O)N/N=C/c2ccc3c(ccc[n+]3Cc3ccccc3)c2)ncn1.[Br-].[Br-] | 137 | 139 | Active | Active | – | –
– | – | > 2500 nM | – | – | – | C[n+]1ccc(/C=N/NC(=O)c2cc(C(=O)N/N=C/c3cc[n+](C)cc3)ncn2)cc1.[I-].[I-] | 92 | 80 | inactive | inactive | – | –
– | 15 to 30 °C | 340 nM | 15 to 30 °C | 20 to 30 °C | – | O=C(N/N=C/c1cc[n+](Cc2ccccc2)c2ccccc12)c1ccc2ccc3ccc(C(=O)N/N=C/c4cc[n+](Cc5ccccc5)c5ccccc45)nc3c2n1.[Br-].[Br-] | 114 | 96 | inactive | inactive | – | –
– | – | 1240 nM | – | – | – | O=C(N/N=C/c1cc[n+](Cc2ccccc2)c2ccccc12)c1cc(C(=O)N/N=C/c2cc[n+](Cc3ccccc3)c3ccccc23)ncn1.[Br-].[Br-] | 106 | 108 | inactive | inactive | – | –
– | 15 to 30 °C | 320 nM | 15 to 30 °C | 10 to 20 °C | – | C[n+]1ccc(/C=N/NC(=O)c2ccc3ccc4ccc(C(=O)N/N=C/c5cc[n+](C)cc5)nc4c3n2)cc1.[I-].[I-] | 76 | 78 | Active | Active | – | –
Active | 15 to 30 °C | 390 nM | 15 to 30 °C | – | – | O=C(N/N=C/c1cc[n+](Cc2ccccc2)c2ccccc12)c1cccc(C(=O)N/N=C/c2cc[n+](Cc3ccccc3)c3ccccc23)n1.[Br-].[Br-] | 149 | 134 | Active | Active | – | –
Active | 15 to 30 °C | 740 nM | 15 to 30 °C | – | – | CC[n+]1cccc2cc(/C=N/NC(=O)c3cccc(C(=O)N/N=C/c4ccc5c(ccc[n+]5CC)c4)n3)ccc21.[I-].[I-] | 98 | 86 | inactive | inactive | – | –
– | 15 to 30 °C | 590 nM | 15 to 30 °C | 20 to 30 °C | – | CC[n+]1cccc2cc(/C=N/NC(=O)c3ccc4ccc5ccc(C(=O)N/N=C/c6ccc7c(ccc[n+]7CC)c6)nc5c4n3)ccc21.[I-].[I-] | 96 | 80 | inactive | inactive | – | –
Active | 15 to 30 °C | 610 nM | 15 to 30 °C | – | – | C[n+]1ccc(/C=N/NC(=O)c2ccc3ccc(C(=O)N/N=C/c4cc[n+](C)c5ccccc45)nc3n2)c2ccccc21.[I-].[I-] | 100 | 95 | inactive | inactive | – | –
– | – | 2320 nM | – | < 10 °C | – | C[n+]1ccc(/C=N/NC(=O)c2cccc(C(=O)N/N=C/c3cc[n+](C)cc3)n2)cc1.[I-].[I-] | 93 | 106 | inactive | inactive | – | –
– | 15 to 30 °C | 650 nM | 15 to 30 °C | 20 to 30 °C | – | O=C(N/N=C/c1ccc2c(ccc[n+]2Cc2ccccc2)c1)c1ccc2ccc3ccc(C(=O)N/N=C/c4ccc5c(ccc[n+]5Cc5ccccc5)c4)nc3c2n1.[Br-].[Br-] | 94 | 111 | inactive | inactive | – | –
Active | 15 to 30 °C | 710 nM | 15 to 30 °C | – | – | O=C(N/N=C/c1cc[n+](Cc2ccccc2)c2ccccc12)c1ccc2ccc(C(=O)N/N=C/c3cc[n+](Cc4ccccc4)c4ccccc34)nc2n1.[Br-].[Br-] | 93 | 106 | inactive | inactive | – | –
– | – | – | – | – | – | C[n+]1ccc(C=NNC(=O)c2ccc3ccc4ccc(C(=O)NN=Cc5cc[n+](C)cc5)nc4c3n2)cc1.[I-].[I-] | – | – | – | – | Toxic | Toxic
